Measurements: ChEMBL document CHEMBL3763122, “Synthesis, vasorelaxant activity and 2D-QSAR study of some novel pyridazine derivatives” (Eur J Med Chem, 2016)
Structures can show the parent of a compound that is named as a salt.

Assay: Vasorelaxant activity in Wistar rat thoracic aortic ring precontracted with norepinephrine hydrochloride
Assay type: functional
Conditions: Thoracic aorta
How it was run: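 Isolated rat thoracic aortic rings held at 2 g resting tension for 2 h. Contraction to norepinephrine hydrochloride (10^-6 M) measured before and after exposure to increasing concentrations of compound. Compounds dissolved in DMSO as a 0.01 M stock. DMSO-alone controls run at matching concentrations. Doxazosin mesylate served as reference standard.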

| IC50 [µM] | SMILES |
| --- | --- |
| 205 | COc1ccccc1-c1ccc(-n2ccnc2)nn1 |
| 205 | COc1ccc(/C=N/Nc2ccc(-c3ccc(Cl)cc3)nn2)c(OC)c1 |
| 310 | N#Cc1cnn(-c2ccc(-c3ccc(Cl)cc3)nn2)c1N |
| 284 | COc1ccccc1-c1ccc(N2CCCC2)nn1 |
| 279 | COc1ccccc1-c1ccc(NN)nn1 |
| 225 | CCOC(=O)c1cnn(-c2ccc(-c3ccccc3OC)nn2)c1N |
| 200 | COc1ccc(/C=N/Nc2ccc(-c3ccccc3OC)nn2)cc1 |
| 259 | COc1ccc(-c2ccc(-n3ccnc3)nn2)cc1 |
| 287 | N#Cc1cnn(-c2ccc(-c3ccccc3)nn2)c1N |
| 235 | c1ccc(-c2ccc(N3CCCC3)nn2)cc1 |
| 299 | COc1ccccc1-c1ccc(-n2nc(C)cc2C)nn1 |
| 300 | Clc1ccc(-c2ccc(N3CCCC3)nn2)cc1 |
| 235 | COc1ccc(-c2ccc(NN)nn2)cc1 |
| 254 | CCOC(=O)c1cnn(-c2ccc(-c3ccccc3)nn2)c1N |
| 255 | COc1cc(/C=N/Nc2ccc(-c3ccc(Cl)cc3)nn2)cc(OC)c1OC |
| 206 | NNc1ccc(-c2ccccc2)nn1 |
| 266 | COc1ccccc1-c1ccc(NNC(=O)NC2CCCCC2)nn1 |
| 230 | CCOC(=O)c1cnn(-c2ccc(-c3ccc(Cl)cc3)nn2)c1N |

| IC50 [µM] | SMILES |
| --- | --- |
| 207 | O=C(NNc1ccc(-c2ccc(Cl)cc2)nn1)Nc1ccccc1 |
| 255 | Clc1ccc(-c2ccc(-n3ccnc3)nn2)cc1 |
| 216 | CCOC(=O)c1cnn(-c2ccc(-c3ccc(OC)cc3)nn2)c1N |
| 259 | COc1ccc(/C=N/Nc2ccc(-c3ccccc3OC)nn2)c(OC)c1 |
| 275 | NNc1ccc(-c2ccc(Cl)cc2)nn1 |
| 248 | COc1ccccc1-c1ccc(N/N=C/c2ccc(C(F)(F)F)cc2)nn1 |
| 177 | O=C(NNc1ccc(-c2ccc(Cl)cc2)nn1)NC1CCCCC1 |
| 316 | COc1ccccc1-c1ccc(-n2ncc(C#N)c2N)nn1 |
| 260 | COc1ccc(-c2ccc(-n3ncc(C#N)c3N)nn2)cc1 |
| 198 | Cc1cc(C)n(-c2ccc(-c3ccccc3)nn2)n1 |
| 213 | Cc1cc(C)n(-c2ccc(-c3ccc(Cl)cc3)nn2)n1 |
| 209 | FC(F)(F)c1ccc(/C=N/Nc2ccc(-c3ccc(Cl)cc3)nn2)cc1 |
| 323 | COc1ccc(-c2ccc(-n3nc(C)cc3C)nn2)cc1 |
| 273 | c1ccc(-c2ccc(-n3ccnc3)nn2)cc1 |
| 217 | COc1ccc(/C=N/Nc2ccc(-c3ccc(Cl)cc3)nn2)cc1 |
| 221 | COc1ccccc1-c1ccc(N/N=C/c2cc(OC)c(OC)c(OC)c2)nn1 |
| 226 | COc1cc2nc(N3CCN(C(=O)C4COc5ccccc5O4)CC3)nc(N)c2cc1OC (stereo not given) [DOXAZOSIN MESYLATE] |
